This is a sample that favours compounds with a hit; in the whole collection about 3.9% have one here.
Jurkat NFkB inh: inhibitors of the PMA/ionomycin-induced NF-kB reporter in Jurkat cells | PMA/ionomycin-induced NF-kB luciferase reporter, luminescence | inhibition, % at 4 µM | 330,000 compounds, 0.53% hits; in the data active = inhibition above about 50%
697 NFkB inh: inhibitors of the PMA/ionomycin-induced NF-kB reporter in 697 B cells; 697 B-cell NF-kB luciferase reporter, 16 h; inhibition, % at 4 µM; 330,000 compounds, 0.33% hits; in the data active = inhibition above about 35%
XBP1 UPR activ: activators of adaptive arm of unfolded protein response (XBP1) | CHO-XBP1 luciferase reporter, IRE1-XBP1 UPR activation, luminescence; percent of tunicamycin response, DMSO as zero | activation, % at 20 µM | 330,000 compounds, 0.33% hits | AID 463104;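 active = versus positive control, 20 µM dose yields 30% or more activation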;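 also: 100% = tunicamycin at 10 µg/mL and 0% = DMSO only wells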
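Material: CHO cell line with stable XBP1 luciferase reporter; schedule: 16-18 h cell attachment at 37 °C, then 6 h compound exposure; signal: glow luminescence from Steady-Glo reagent; medium: serum-containing F12 medium, 10% FBS; benchmarks: tunicamycin 10 µg/mL and vehicle-only wells; read-out: percent activation relative to tunicamycin reference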
CHOP UPR activ: activators of apoptotic arm of unfolded protein response (CHOP); activation, % at 10 µM; 330,000 compounds, 0.34% hits; CHO-CHOP luciferase reporter, UPR activation, luminescence; percent of tunicamycin response over DMSO baseline;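 active = at 10 µM dose, activation of 40% or more, normalized to positive control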;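 also: 100% = tunicamycin at 10 µg/mL and 0% = DMSO alone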
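Test system: CHO-CHOP cells, stable luciferase reporter of PERK-eIF2a-CHOP signalling | Quantity: 500 CHO-CHOP cells per well | Buffer or medium: F12 plus 10% serum | Compound dosing: 10 µM single point, 0.5% DMSO | Schedule: 6 h compound treatment, 37 °C | Signal: Luciferase luminescence | Control set: Tunicamycin high control, DMSO low control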
CHOP inh: CHOP inhibition in unfolded protein response | AID 2732 | 220,000 compounds, 3.8% hits | inhibition, % at 10 µM | CHO-K1 CHOP-promoter luciferase, tunicamycin-induced, 15-18 h;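 active = compounds that reduced the stress-induced luciferase reporter signal by more than about 70% of percent inhibition, limit read from the data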;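 also: 0% = tunicamycin plus vehicle and 100% = wells without tunicamycin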
Gli-Sufu antag: blocks Gli-Sufu signaling in a luciferase reporter | Sufu-KO-LIGHT fibroblasts, Gli luciferase reporter luminescence | inhibition, % at 5 µM | 340,000 compounds, 0.74% hits | AID 588413;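 active = inhibition above about 55%, limit read from the data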;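 also: 0% = DMSO-treated cells and 100% = wells with medium but no cells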
697 NFkB conf: inhibitors of the PMA/ionomycin-induced NF-kB reporter in 697 B cells, retest; shares compounds with 697 NFkB inh; 697 B-cell NF-kB luciferase, 16 h; inhibition, % at 4 µM; 2,000 compounds, 35% hits; AID 449746; in the data active = inhibition mostly above about 28%, no sharp cut-off; inactive = mostly below about 22%
* marks the source's active call; other numbers are inactive results.

Screening COc1ccc(NC(=O)/C(=C\c2ccc(F)cc2)NC(=O)c2ccco2)cc1 returned Jurkat NFkB inh 11, 697 NFkB inh 11, XBP1 UPR activ -1, CHOP UPR activ 1 and Gli-Sufu antag -22.
Screening Cc1sc(NC(=O)c2ccco2)c(C(c2cccnc2)N2CCC(C)CC2)c1C (stereo not drawn) returned Jurkat NFkB inh 36, 697 NFkB inh 36*, XBP1 UPR activ 2, CHOP UPR activ 0, CHOP inh 42, Gli-Sufu antag 11 and 697 NFkB conf -12.
Screening Cc1nn(C(C)(C)C)c(OC(=O)c2ccc(Br)o2)c1Sc1ccccc1 returned Jurkat NFkB inh 9, 697 NFkB inh 36*, XBP1 UPR activ 2, CHOP UPR activ 8, CHOP inh 67, Gli-Sufu antag 7 and 697 NFkB conf 31*.
`C(=N\Nc1nc2ccccc2[nH]1)/c1cccc2nccnc12` gave Jurkat NFkB inh 5, 697 NFkB inh -341, XBP1 UPR activ 15, CHOP UPR activ 8, CHOP inh 71*, Gli-Sufu antag 6 and 697 NFkB conf -110.
O=C(COc1coc(CN2CCc3ccccc32)cc1=O)Nc1cccc(F)c1 was read as Jurkat NFkB inh 12, 697 NFkB inh 23, XBP1 UPR activ -1, CHOP UPR activ 2 and Gli-Sufu antag -9.
`O=C(CSCCc1ccccn1)Nc1ccc(Br)cn1` gave Jurkat NFkB inh -12, 697 NFkB inh 2, XBP1 UPR activ 1, CHOP UPR activ -1, CHOP inh 24 and Gli-Sufu antag -4.
COc1ccc(NC(=O)C2CCCN2C(=O)OCc2ccccc2)c(OC)c1 (stereo not drawn) was read as Jurkat NFkB inh -12, 697 NFkB inh 36*, XBP1 UPR activ -2, CHOP UPR activ -1, CHOP inh 0, Gli-Sufu antag 8 and 697 NFkB conf 18.
`COCCCNC(=O)COc1ccc(-c2nccc(-c3ccccn3)n2)cc1` gave Jurkat NFkB inh 3, 697 NFkB inh 53*, XBP1 UPR activ -2, CHOP UPR activ -4, CHOP inh 63, Gli-Sufu antag 10 and 697 NFkB conf 63*.
NC(=O)COc1cccc(/C=N/NC(=O)c2ccc(-n3cccc3)cc2)c1 was read as Jurkat NFkB inh 10, 697 NFkB inh 52*, XBP1 UPR activ 1, CHOP UPR activ 2, CHOP inh -30, Gli-Sufu antag -3 and 697 NFkB conf -7.
For NC(=O)C1CCN(C(=O)c2cc(-c3ccc(Cl)s3)nc3ccccc23)CC1 the results were Jurkat NFkB inh 2, 697 NFkB inh 18, XBP1 UPR activ 0, CHOP UPR activ 5 and Gli-Sufu antag -19.
For O=c1ccc2ccc(OCc3ccccc3)cc2o1 the results were Jurkat NFkB inh -68, 697 NFkB inh -87, XBP1 UPR activ 5, CHOP UPR activ 7 and Gli-Sufu antag -54.
For O=C(OCC(=O)N1CCN(C(=O)COC(=O)c2ccc(O)cc2O)CC1)c1ccc(O)cc1O the results were Jurkat NFkB inh -1, 697 NFkB inh 39*, XBP1 UPR activ 0, CHOP UPR activ 1, Gli-Sufu antag -9 and 697 NFkB conf 12.
For O=C(Nc1ccc2[nH]c(=S)sc2c1)Nc1ccccc1F the results were Jurkat NFkB inh -122, 697 NFkB inh -296, XBP1 UPR activ 1, CHOP UPR activ 4, CHOP inh 0, Gli-Sufu antag -104 and 697 NFkB conf -212.
CC(C)[C@H](N)c1nnc(SCC(=O)c2ccc(Cl)cc2)o1 was read as Jurkat NFkB inh 7, 697 NFkB inh 58*, XBP1 UPR activ 1, CHOP UPR activ 3, CHOP inh 6, Gli-Sufu antag 16 and 697 NFkB conf 35*.
Screening Cc1ccc(N=Nc2ccc(O)cc2)c(Br)c1 returned Jurkat NFkB inh -117, 697 NFkB inh -316, XBP1 UPR activ 2, CHOP UPR activ 5, Gli-Sufu antag -158 and 697 NFkB conf -222.
Screening CCOc1ccc(C(=O)NCC(=O)NCC(c2ccccc2OC)N2CCCC2)cc1 (stereo not drawn) returned Jurkat NFkB inh -4, 697 NFkB inh -2, XBP1 UPR activ -2, CHOP UPR activ 1 and Gli-Sufu antag 2.
CSc1ccccc1C(=O)Nc1nc2ccccc2[nH]1 was read as Jurkat NFkB inh -55, 697 NFkB inh -56, XBP1 UPR activ 1, CHOP UPR activ 2, CHOP inh -38 and Gli-Sufu antag -61.
`Cc1ccc(-c2nn3c(C)nnc3c3ccccc23)cc1S(=O)(=O)NCc1ccco1` gave Jurkat NFkB inh 0, 697 NFkB inh 43*, XBP1 UPR activ 2, CHOP UPR activ 0, CHOP inh 10, Gli-Sufu antag 25 and 697 NFkB conf 43*.
For C=CCOc1ccc(/C=C(\C#N)C(=O)Nc2ccccn2)cc1 the results were Jurkat NFkB inh 8, 697 NFkB inh 2, XBP1 UPR activ 3, CHOP UPR activ 7 and Gli-Sufu antag -17.
For Cn1nnnc1Sc1ncnc2scc(Br)c12 the results were Jurkat NFkB inh -1, 697 NFkB inh 37*, XBP1 UPR activ -8, CHOP UPR activ -6, Gli-Sufu antag 4 and 697 NFkB conf 60*.
Screening COc1ccc(N(CC(=O)Nc2cc(C)ccc2OC)S(=O)(=O)c2c(C)noc2C)cc1 returned Jurkat NFkB inh 14, 697 NFkB inh 8, XBP1 UPR activ 0, CHOP UPR activ 0, CHOP inh 8 and Gli-Sufu antag 7.
Screening CN(CC1CCCO1)S(=O)(=O)c1ccc(C(=O)Nc2nc3cc4c(cc3s2)OCO4)cc1 (stereo not drawn) returned Jurkat NFkB inh 26, 697 NFkB inh 62*, XBP1 UPR activ -1, CHOP UPR activ 1, Gli-Sufu antag 0 and 697 NFkB conf 65*.
For CCOC(=O)Cc1csc(NC(=O)CN2CCN(c3ccccc3)CC2)n1 the results were Jurkat NFkB inh 0, 697 NFkB inh 1, XBP1 UPR activ -3, CHOP UPR activ 0 and Gli-Sufu antag 0.
Screening CCn1c(=O)c2cc(C(=O)NCc3cccs3)sc2c2ccccc21 returned Jurkat NFkB inh -8, 697 NFkB inh 39*, XBP1 UPR activ 4, CHOP UPR activ 0, CHOP inh -5, Gli-Sufu antag 9 and 697 NFkB conf 36*.
Cc1ccccc1OCCC(=O)OCC(=O)NC1CCS(=O)(=O)C1 (stereo not drawn) was read as Jurkat NFkB inh 1, 697 NFkB inh 11, XBP1 UPR activ 1, CHOP UPR activ 2 and Gli-Sufu antag 1.
`COc1ccccc1C(=O)N/C(=C\c1cn(S(=O)(=O)N(C)C)c2ccccc12)C(=O)NCCCN1CCOCC1` gave Jurkat NFkB inh -7, 697 NFkB inh 2, XBP1 UPR activ 2, CHOP UPR activ 0 and Gli-Sufu antag 4.

High-throughput results (PubChem BioAssay)
